Measurements published in ChEMBL document CHEMBL2158002, “Small-molecular inhibitors of Ca²⁺-induced mitochondrial permeability transition (MPT) derived from muscle relaxant dantrolene” (2012).

System: HL-60
Assay: Inhibition of Ca2+-induced mitochondrial permeability transition in human HL60 cells at 50 uM after 40 mins relative to control
Format: functional
Details: HL-60, 40 min
In short: (§1)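 Mitochondria were isolated from human leukaemia HL-60 cells, which were grown in RPMI1640 with 5% heat-inactivated FBS and penicillin/streptomycin at 37 °C under 5% CO2. Swelling was then triggered with 250 µM CaCl2 (final) and followed as the change in OD540 at 30 °C. Inhibition % at 40 min was scaled between no-CaCl2 (100%) and CaCl2-only (0%) controls.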

First: Nc1cccc(CN2C(=O)CN(NC(=O)c3ccc(-c4cc(Cl)cc(Cl)c4)o3)C2=O)c1
Second: Nc1ccc(CN2C(=O)CN(NC(=O)c3ccc(-c4cc(Cl)cc(Cl)c4)o3)C2=O)cc1
The inhibition at 50 µM of the first is higher: 48% for the first, 46% for the second.

Going from Nc1cccc(CN2C(=O)CN(NC(=O)c3ccc(-c4ccc(Cl)cc4)o3)C2=O)c1 to Nc1cccc(CN2C(=O)CN(NC(=O)c3ccc(-c4ccccc4)o3)C2=O)c1, the inhibition at 50 µM falls from 20% to 19%.

Compared with Nc1cccc(CN2C(=O)CN(NC(=O)c3ccc(-c4cccc(Br)c4)o3)C2=O)c1, O=C(NN1CC(=O)N(Cc2cccnc2)C1=O)c1ccc(-c2cc(Cl)cc(Cl)c2)o1 is higher in inhibition at 50 µM: 11% for the first, 71% for the second.

In the case of O=C(NN1CC(=O)N(Cc2ccncc2)C1=O)c1ccc(-c2cc(Cl)cc(Cl)c2)o1, the inhibition at 50 µM is reported as 8.7%.

System: HL-60
Assay: Inhibition of Ca2+-induced mitochondrial permeability transition in human HL60 cells at 25 uM after 40 mins relative to control
Format: functional
Details: HL-60, 40 min
In short: as §1

Compared with Nc1cccc(CN2C(=O)CN(NC(=O)c3ccc(-c4cc(Cl)cc(Cl)c4)o3)C2=O)c1, Nc1cccc(CN2C(=O)CN(NC(=O)c3ccc(-c4cccc(Cl)c4)o3)C2=O)c1 is lower in inhibition at 25 µM: 35% for the first, 16% for the second.

First: Nc1cccc(CN2C(=O)CN(NC(=O)c3ccc(-c4cccc(C(F)(F)F)c4)o3)C2=O)c1
Second: Nc1cccc(CN2C(=O)CN(/N=C/c3ccc(-c4cccc(Cl)c4)o3)C2=O)c1
The inhibition at 25 µM of the first is lower: 6.5% for the first, 14% for the second.

Compared with CN1C(=O)CN(/N=C/c2ccc(-c3cccc(Cl)c3)o2)C1=O, CN1C(=O)CN(/N=C/c2ccc(-c3cc(Cl)cc(Cl)c3)o2)C1=O is higher in inhibition at 25 µM: 6% for the first, 23% for the second.

First: CN1C(=O)CN(NC(=O)c2ccc(-c3cccc(Cl)c3)o2)C1=O
Second: CN1C(=O)CN(NC(=O)c2ccc(-c3cc(Cl)cc(Cl)c3)o2)C1=O
The inhibition at 25 µM of the first is lower: 2% for the first, 8.5% for the second.

Going from Nc1cccc(CN2C(=O)CN(/N=C/c3ccc(-c4cc(Cl)cc(Cl)c4)o3)C2=O)c1 to O=C1CN(/N=C/c2ccc(-c3ccc([N+](=O)[O-])cc3)o2)C(=O)N1 [DANTROLENE SODIUM], the inhibition at 25 µM falls from 14% to 13%.
